Assay results as given in ChEMBL document CHEMBL4765399, “Design, synthesis, and biological evaluation of 5-((8-methoxy-2-methylquinolin-4-yl)amino)-1H-indole-2-carbohydrazide derivatives as novel Nur77 modulators” (Eur J Med Chem, 2020).
Activity calls are given as the source filed them. No cut-off for these calls is given here.

Key:
[1] = target: T1, Nuclear receptor subfamily 4immunitygroup A member 1 (Homo sapiens, UniProt P22736); experiment: Binding affinity to Nur77 ligand binding domain (unknown origin) assessed as dissociation constant by fluorescence titration based analysis
T1 sequence (P22736 whole entry, the tested form may be a part): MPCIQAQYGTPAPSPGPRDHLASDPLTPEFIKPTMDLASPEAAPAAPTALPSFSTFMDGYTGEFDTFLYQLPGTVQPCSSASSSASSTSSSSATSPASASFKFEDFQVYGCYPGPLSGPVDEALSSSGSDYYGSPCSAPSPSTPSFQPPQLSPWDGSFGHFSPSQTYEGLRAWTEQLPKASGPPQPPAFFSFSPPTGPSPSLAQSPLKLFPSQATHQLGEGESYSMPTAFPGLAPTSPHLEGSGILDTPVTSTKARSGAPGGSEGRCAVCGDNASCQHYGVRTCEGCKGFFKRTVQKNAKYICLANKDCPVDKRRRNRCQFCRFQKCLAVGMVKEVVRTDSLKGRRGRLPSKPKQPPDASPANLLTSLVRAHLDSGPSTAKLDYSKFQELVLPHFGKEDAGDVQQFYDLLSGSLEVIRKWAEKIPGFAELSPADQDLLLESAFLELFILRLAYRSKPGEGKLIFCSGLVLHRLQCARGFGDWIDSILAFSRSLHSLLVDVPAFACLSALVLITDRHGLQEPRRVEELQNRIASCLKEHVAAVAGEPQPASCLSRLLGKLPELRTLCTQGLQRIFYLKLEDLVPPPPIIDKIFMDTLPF
Outline: (§1)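 Intrinsic tryptophan fluorescence quench: 1 μM Nur77-LBD titrated with 0–4 μM ligand in about 0.2 μM steps (20 points). After 30 min at room temperature, read at 25 °C, excitation 280 nm, emission 340 nm. KD fitted to a two-state 1:1 complex model.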

HepG2 [2] = experiment: Upregulation of Nur77 expression in human HepG2 cells incubated for 6 hrs by Western blot analysis; assay type: functional, cell-based; details: dose 0.5-2 µM
Outline: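 HepG2, QGY-7703 and SMMC-7721 cells treated with the indicated concentrations for 6 h. HepG2 also given 2.0 µM over a time course. Lysis in RIPA with protease and phosphatase inhibitors; 40-80 µg protein by SDS-PAGE, nitrocellulose transfer. Membranes blocked with 5% milk, primary antibody overnight, HRP secondary, chemiluminescence. GAPDH as loading control.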

[3] = target: T1, Nuclear receptor subfamily 4immunitygroup A member 1; experiment: Modulation of Nur77 in human HepG2 cells assessed as induction of endoplasmic reticulum translocation at 2 uM incubated for 6 hrs by ER-tracker based confocal microscopy; assay type: subcellular; details: filed as modulator
Outline: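 HepG2 exposed to 2.0 µM for 6 h, then co-stained with Nur77 antibody and ER tracker; confocal imaging.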

QGY-7703 [4] = experiment: Inhibition of colony formation in human QGY-7703 cells at 2 uM incubated for 24 hrs measured after cell culturing for 15 days in normal medium by crystal violet staining based assay; assay type: functional; details: time 16.0 day
Outline: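 500 HepG2, QGY-7703 or SMMC-7721 cells per well allowed to attach 24 h, exposed to DMSO or 2.0 µM for 24 h, then grown 15 days in plain medium. Colonies fixed 30 min in 4% paraformaldehyde, stained 15 min with 0.1% crystal violet, photographed and counted.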

SMMC-7721 = experiment: Induction of autophagy in human SMMC-7721 cells assessed as increase in LC3-II expression measured after 12 hrs by Western blot analysis; assay type: functional, cell-based; details: dose 0.5-2 µM
Outline: (§2)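 HepG2, QGY-7703 and SMMC-7721 treated with graded concentrations for 12 h. Lysed in RIPA with inhibitors; 40-80 µg protein separated by SDS-PAGE, blotted to nitrocellulose, blocked 1 h in 5% milk, primary antibodies overnight (LC3, Beclin1, Bip, CHOP, TRB3), HRP secondaries, chemiluminescence.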

HepG2 [5] = experiment: Induction of autophagy in human HepG2 cells assessed as increase in Beclin 1 expression measured after 12 hrs by Western blot analysis; assay type: functional, cell-based; details: dose 0.5-2 µM; outline: as §2
QGY-7703 [6] = experiment: Induction of autophagy in human QGY-7703 cells assessed as increase in Beclin 1 expression measured after 12 hrs by Western blot analysis; assay type: functional, cell-based; details: dose 0.5-2 µM; outline: as §2
HepG2 [7] = experiment: Induction of autophagy in Nur77 knockout human HepG2 cells assessed as increase in Beclin 1 expression at 2 uM measured after 6 to 12 hrs by Western blot analysis; assay type: functional, cell-based; details: time 6-12 hrs
Outline: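 Scrambled-control and shNur77 HepG2 given DMSO or 2.0 µM for 6 or 12 h; immunoblotting of RIPA lysates for LC3, Beclin1 and Nur77 after SDS-PAGE and nitrocellulose transfer, chemiluminescent detection.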

HepG2 [8] = experiment: Induction of autophagy in Nur77 knockout human HepG2 cells assessed as increase in GFP-LC3 puncta formation at 2 uM after 6 hrs by fluorescence microscopic method; assay type: functional, cell-based
Outline: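 HepG2, or HepG2 and shNur77 HepG2, transfected with GFP-LC3, then given vehicle or 2.0 µM for 6 h; GFP-LC3 puncta visualised by fluorescence microscopy alongside phase-contrast images.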

HepG2 [9] = experiment: Induction of endoplasmic reticulum stress in human HepG2 cells assessed as increase in TRB3 protein expression incubated for 12 hrs by Western blot analysis; assay type: functional, cell-based; details: dose 0.5-2 µM; outline: as §2
HepG2 [10] = experiment: Induction of endoplasmic reticulum stress in human HepG2 cells assessed as increase in p-EIF2a expression at 2 uM measured after 1 to 4 hrs by Western blot analysis; assay type: functional, cell-based; details: time 1-4 hrs
Outline: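 HepG2 exposed to 2.0 µM over a time course; Nur77, Bip, p-EIF2a, TRB3 and LC3 levels followed by Western blot of RIPA lysates.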

HepG2 [11] = experiment: Induction of apoptosis in human HepG2 cells assessed as Bax/Bcl-2 ratio at 2 uM pretreated with autophagy inhibitor, 3-methyladenine for 2 hrs followed by incubation with compound for 12 hrs by Western blot analysis; assay type: functional, cell-based
HepG2 [12] = experiment: Induction of apoptosis in human HepG2 cells assessed as Bax/Bcl-2 ratio at 2 uM pretreated with ER stress inhibitor, 4-PBA for 2 hrs followed by incubation with compound for 12 hrs by Western blot analysis; assay type: functional, cell-based
HepG2 [13] = experiment: Antitumor activity against human HepG2 cells xenografted in BALB/c mouse assessed as tumor weight at 10 mg/kg/day, ip administered for 15 days (reference value: 0.86 +/- 0.18 g); assay type: functional; details: dose 20 mg/kg/day; time 15 day; in the assay text read “20 mg/kg/day” for “10 mg/kg/day”
Outline: (§3)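 Subcutaneous flank xenograft of 5×10^6 HepG2 cells in 4-week-old male Balb/c nude mice. At about 100 mm³, 15 mice were randomized into three groups: vehicle, 10 or 20 mg/kg i.p. daily for 15 days. Tumor size was measured every day, and tumors were excised and weighed at the end.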

HepG2 [14] = experiment: Antitumor activity against human HepG2 cells xenografted in BALB/c mouse assessed as tumor weight at 20 mg/kg/day, ip administered for 15 days (reference value: 0.86 +/- 0.18 g); assay type: functional; details: dose 10 mg/kg/day; time 15 day; in the assay text read “10 mg/kg/day” for “20 mg/kg/day”; outline: as §3
Mus musculus = experiment: Upregulation of Nur77 expression in tumor tissue of BALB/c mouse xenografted with human HepG2 cells at 10 to 20 mg/kg/day, ip administered for 15 days by immunohistochemical analysis; assay type: functional, organism-based; details: dose 10-20 mg/kg/day, time 15.0 day
Outline: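 Tumours taken from HepG2 xenograft mice after 15 days of daily i.p. dosing (10 or 20 mg/kg) or vehicle. Fixed in 4% paraformaldehyde, paraffin-embedded, cut into 5 µm sections. Immunostained with anti-Nur77 at 1:200.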

[15] = target: T1, Nuclear receptor subfamily 4immunitygroup A member 1; experiment: Binding affinity to Nur77 ligand binding domain (unknown origin) assessed as decrease in fluorescence intensity of protein at 332 nm at 0.2 to 4 uM by fluorescence titration based analysis; details: filed as modulator, dose 0.2-4 µM; outline: as §1
HepG2 [16] = experiment: Induction of apoptosis in human HepG2 cells assessed as necrotic cells at 1 uM incubated for 12 hrs by Annexin V-FITC/PI staining based flow cytometry (reference value: 0.068%); assay type: functional
HepG2 [17] = experiment: Induction of apoptosis in human HepG2 cells assessed as late apoptotic cells at 2 uM incubated for 12 hrs by Annexin V-FITC/PI staining based flow cytometry (reference value: 1.1 to 2.75%); assay type: functional
HepG2 [18] = experiment: Antitumor activity against human HepG2 cells xenografted in BALB/c mouse assessed as induction of ER stress by measuring increase in TRB3 level in tumor tissue at 10 to 20 mg/kg/day, ip administered for 15 days by western blot analysis; assay type: functional, organism-based; details: dose 10-20 mg/kg/day, time 15.0 day
Outline: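 HepG2 cells (5×10^6) injected subcutaneously into flanks of 4-week-old male Balb/c nude mice. At about 100 mm³, 15 mice were randomized to vehicle, 10 or 20 mg/kg i.p. once daily for 15 days. Tumors were then excised for immunostaining of paraffin sections (5 μm) or for western blot.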

Q: `COc1cccc2c(Nc3ccc4[nH]c(C(=O)N/N=C/c5ccc(SC)cc5)cc4c3)cc(C)nc12` was tested. Which Kd [1] did it give?
A: 1340 nM

Q: And the Activity (HepG2 [2])?
A: Dose-dependent effect

Q: And the Activity [3]?
A: Active

Q: What about the inhibition (QGY-7703 [4]) of the same molecule?
A: Active

Q: And the Activity (SMMC-7721)?
A: Dose-dependent effect

Q: What about the Activity (HepG2 [5]) of the same molecule?
A: Dose-dependent effect

Q: What about the Activity (QGY-7703 [6]) of the same molecule?
A: Dose-dependent effect

Q: And the Activity (HepG2 [7])?
A: Active

Q: And the Activity (HepG2 [8])?
A: inactive

Q: What about the Activity (HepG2 [9]) of the same molecule?
A: Dose-dependent effect

Q: What about the Activity (HepG2 [10]) of the same molecule?
A: Active

Q: And the Activity (HepG2 [11])?
A: inactive

Q: What about the Activity (HepG2 [12]) of the same molecule?
A: inactive

Q: And the Activity (HepG2 [13])?
A: 0.24 g

Q: And the Activity (HepG2 [14])?
A: 0.5 g

Q: And the Activity (Mus musculus)?
A: Active

Q: And the Activity [15]?
A: Active

Q: What about the Activity (HepG2 [16]) of the same molecule?
A: 0.41%

Q: What about the Activity (HepG2 [17]) of the same molecule?
A: 55.6%

Q: What about the Activity (HepG2 [18]) of the same molecule?
A: Active
